This is an account of results in ChEMBL document CHEMBL2396586, “Discovery of non-LBD inhibitor for androgen receptor by structure-guide design” (Bioorg Med Chem Lett, 2013).

For orientation: IC50 means the concentration at which inhibition is half-maximal. A word on the inhibition: it is how much of the control response was suppressed. As a reminder, the AUC(0-inf) is total exposure, with the tail of the curve extrapolated. A high value points to more exposure. One may read the MRT as a mean duration of stay, worked out from the concentration-time curve. One may read the Cmax as the maximum level reached in the sampled fluid or tissue. In general, clearance refers to the volume of plasma or blood freed of the substance per unit of time. As usually defined, the logP is a log measure of how a compound divides between an organic and an aqueous phase. Higher therefore signals a more lipophilic compound. A word on the Tmax: it is the time from dosing to the highest level. In general, AUC(0-t) refers to the area under the concentration-time curve up to a stated or last time point. Read a low AUC(0-t) as less exposure.

One series has as its target T1, Androgen receptor (Homo sapiens, UniProt P10275).
T1 sequence (P10275 whole entry): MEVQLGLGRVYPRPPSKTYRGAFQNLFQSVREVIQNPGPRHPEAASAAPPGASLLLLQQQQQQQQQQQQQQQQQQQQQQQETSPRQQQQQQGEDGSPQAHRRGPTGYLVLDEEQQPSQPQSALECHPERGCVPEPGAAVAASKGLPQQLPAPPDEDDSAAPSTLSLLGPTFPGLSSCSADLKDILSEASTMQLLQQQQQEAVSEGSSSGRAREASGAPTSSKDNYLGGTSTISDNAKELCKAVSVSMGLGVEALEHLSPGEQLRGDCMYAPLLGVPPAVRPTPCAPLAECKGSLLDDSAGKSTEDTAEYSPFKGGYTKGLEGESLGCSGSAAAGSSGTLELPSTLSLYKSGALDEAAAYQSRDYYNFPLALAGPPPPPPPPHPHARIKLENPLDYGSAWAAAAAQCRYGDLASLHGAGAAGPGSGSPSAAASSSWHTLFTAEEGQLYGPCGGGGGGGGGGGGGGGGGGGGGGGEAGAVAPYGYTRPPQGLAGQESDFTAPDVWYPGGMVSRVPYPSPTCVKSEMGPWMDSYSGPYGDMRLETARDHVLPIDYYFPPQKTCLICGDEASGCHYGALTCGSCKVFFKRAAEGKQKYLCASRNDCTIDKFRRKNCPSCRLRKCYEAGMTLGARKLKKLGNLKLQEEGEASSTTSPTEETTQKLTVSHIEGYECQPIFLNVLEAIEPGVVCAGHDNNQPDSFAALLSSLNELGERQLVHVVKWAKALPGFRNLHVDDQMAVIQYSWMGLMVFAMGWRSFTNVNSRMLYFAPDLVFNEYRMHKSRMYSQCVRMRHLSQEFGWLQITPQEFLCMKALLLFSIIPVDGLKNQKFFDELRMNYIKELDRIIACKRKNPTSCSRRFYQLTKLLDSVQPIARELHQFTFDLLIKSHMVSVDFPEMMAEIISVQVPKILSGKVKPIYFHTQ
As to the kind of experiment: Inhibition of androgen receptor in human LNCAP cells after 1 day by luciferase reporter gene assay. The class given is cell-based. Background: Reporter assays use an easily measured gene product as a stand-in for the process of interest.

For the next series, the system named is LNCaP. In words: Cytotoxicity against human LNCAP cells assessed as cell viability after 2 days by cell counting method. The class given is functional, cell-based. The following applies: 48 h. The method in brief:
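LNCap cells were grown in RPMI1640 with 10% FBS and penicillin/streptomycin at 37 °C in 5% CO2. They were seeded at 4 × 10³ cells/well, left 24 h, then exposed to compounds for 2 days. Viability was read by CCK-8 absorbance, in triplicate.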

Series [1] is described as follows: Metabolic stability in rat liver microsomes assessed as compound remaining at […] after 1 hr. The following applies: read-out: Stability. Format: ADME, Microsome.
A further series addresses CYP2D6 (Homo sapiens, UniProt P10635). As to the kind of experiment: Inhibition of CYP2D6 (unknown origin) at 10 uM relative to control. Format: ADME.
Series [2] in a line: AUC (0 to infinity) in Sprague-Dawley rat at 2.5 mg/kg, iv. The following applies: plasma. Further details: time infinity, dose 2.5 mg/kg, route intravenous. Format: ADME, organism-based. The method in brief:
(§1)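 Male Sprague-Dawley rats, n = 3 per route, were given 2.5 mg/kg by either intravenous or oral dosing. Plasma concentration–time profiles were followed, and PK parameters were derived from them, with AUC taken over 0–72 h and also to infinity.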

The nature of series [3]: Mean residence time in Sprague-Dawley rat at 2.5 mg/kg, po. Conditions: in vivo. The class given is ADME, organism-based. Further details: dose 2.5 mg/kg, route oral. The gist of the method: as §1
Series [4] in a line: Volume of distribution at steady state in Sprague-Dawley rat at 2.5 mg/kg, iv. The following applies: in vivo, read-out: Vdss. On the set-up: dose 2.5 mg/kg, route intravenous. The class given is ADME, organism-based. The gist of the method:
as §1

Series [5] in a line: Cmax in Sprague-Dawley rat at 2.5 mg/kg, po. The class given is ADME, organism-based. On the set-up: dose 2.5 mg/kg, route oral. Conditions: in vivo. The gist of the method:
as §1

A short description of series [6]: Elimination half life in Sprague-Dawley rat at 2.5 mg/kg, po. The class given is ADME, organism-based. On the set-up: dose 2.5 mg/kg, route oral. Conditions: in vivo, read-out: beta t1/2 (converted). The gist of the method: as §1
A short description of series [7]: Blood clearance in Sprague-Dawley rat at 2.5 mg/kg, iv. The class given is ADME, organism-based. On the set-up: dose 2.5 mg/kg, route intravenous. The method in brief:
as §1

Series [8] in a line: Mean residence time in Sprague-Dawley rat at 2.5 mg/kg, iv. The class given is ADME, organism-based. Further details: dose 2.5 mg/kg, route intravenous. The following applies: in vivo. The gist of the method:
as §1

The next series has as its target CYP3A4 (Homo sapiens, UniProt P08684). As to the kind of experiment: Inhibition of human recombinant CYP3A4 using dibenzylfluorescein as substrate at 10 uM preincubated for 20 mins prior to enzyme/substrate addition measured after 20 mins by fluorometric assay relative to control. The following applies: recombinant CYP3A4, probe dibenzylfluorescein. The class given is ADME. The gist of the method:
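Vivid fluorometric kit. Compounds were in acetonitrile, with an acetonitrile vehicle control. NADP-regenerating system (1.0 mM NADP+, 3.3 mM glucose-6-phosphate, 3.3 mM MgCl2, 0.4 U/mL G6PDH in 10 mM KPO4, pH 8.0) was preincubated with compound at 37 °C for 20 min. Then 0.5 pmol recombinant human CYP3A4 plus dibenzylfluorescein was added, 20 min, and the reaction was stopped. Background had enzyme/substrate added after the stop. Fluorescein read at ex 485/em 530 nm.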

A short description of series [9]: Permeability of the compound at pH 7.4 at 500 uM after 16 hrs by PAMPA. Format: ADME. Conditions: pH 7.4, 16 h. The method in brief:
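PAMPA: the donor solution was diluted from a 1 mM DMSO stock into system buffer at pH 7.4. Lipid solution was applied to each filter membrane, and the receiver side held acceptor sink buffer. The plates were incubated 16 h at room temperature. Donor and receiver sides were analysed by UV spectrometry, and donor initial concentration was also measured.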
A general note: The PAMPA barrier holds no transporters, so it reflects passive diffusion.

A short description of series [10]: Octanol-water partition coefficient, log P of the compound by pH-metric method. The class given is physicochemical.
The nature of series [11]: Oral bioavailability in Sprague-Dawley rat at 2.5 mg/kg. Format: ADME, organism-based. Conditions: in vivo. The method in brief: as §1
A short description of series [12]: Tmax in Sprague-Dawley rat at 2.5 mg/kg, po. On the set-up: dose 2.5 mg/kg, route oral. The class given is ADME, organism-based. The following applies: in vivo. The gist of the method:
as §1

A short description of series [13]: Elimination half life in Sprague-Dawley rat at 2.5 mg/kg, iv. The following applies: in vivo, read-out: beta t1/2 (converted). Further details: dose 2.5 mg/kg, route intravenous. The class given is ADME, organism-based. The gist of the method:
as §1

Series [14] in a line: AUC (0 to infinity) in Sprague-Dawley rat at 2.5 mg/kg, po. On the set-up: time infinity, dose 2.5 mg/kg, route oral. Format: ADME, organism-based. Conditions: plasma. The gist of the method: as §1
Series [15] in a line: AUC (0 to 72 hrs) in Sprague-Dawley rat at 2.5 mg/kg, iv. Further details: time < 72 hr, dose 2.5 mg/kg, route intravenous. The class given is ADME, organism-based. The following applies: plasma. The gist of the method:
as §1

Series [16] can be described thus: AUC (0 to 72 hrs) in Sprague-Dawley rat at 2.5 mg/kg, po. The class given is ADME, organism-based. Further details: time < 72 hr, dose 2.5 mg/kg, route oral. Conditions: plasma. The gist of the method:
as §1

Chain of CYP3A4 (P08684 whole entry): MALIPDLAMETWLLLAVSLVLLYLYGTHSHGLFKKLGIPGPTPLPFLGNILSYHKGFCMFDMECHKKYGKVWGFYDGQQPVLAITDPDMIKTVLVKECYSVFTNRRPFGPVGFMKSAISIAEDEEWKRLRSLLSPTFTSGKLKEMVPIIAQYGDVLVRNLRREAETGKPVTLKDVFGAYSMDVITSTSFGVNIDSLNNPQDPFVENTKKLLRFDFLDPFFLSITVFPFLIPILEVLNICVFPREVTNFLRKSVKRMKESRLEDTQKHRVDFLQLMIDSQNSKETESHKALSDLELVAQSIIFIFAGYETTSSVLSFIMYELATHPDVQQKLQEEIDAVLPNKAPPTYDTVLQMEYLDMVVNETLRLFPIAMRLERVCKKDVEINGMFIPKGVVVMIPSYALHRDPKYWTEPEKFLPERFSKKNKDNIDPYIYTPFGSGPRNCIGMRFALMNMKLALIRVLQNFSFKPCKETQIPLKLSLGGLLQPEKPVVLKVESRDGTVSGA
Chain of CYP2D6 (P10635 whole entry): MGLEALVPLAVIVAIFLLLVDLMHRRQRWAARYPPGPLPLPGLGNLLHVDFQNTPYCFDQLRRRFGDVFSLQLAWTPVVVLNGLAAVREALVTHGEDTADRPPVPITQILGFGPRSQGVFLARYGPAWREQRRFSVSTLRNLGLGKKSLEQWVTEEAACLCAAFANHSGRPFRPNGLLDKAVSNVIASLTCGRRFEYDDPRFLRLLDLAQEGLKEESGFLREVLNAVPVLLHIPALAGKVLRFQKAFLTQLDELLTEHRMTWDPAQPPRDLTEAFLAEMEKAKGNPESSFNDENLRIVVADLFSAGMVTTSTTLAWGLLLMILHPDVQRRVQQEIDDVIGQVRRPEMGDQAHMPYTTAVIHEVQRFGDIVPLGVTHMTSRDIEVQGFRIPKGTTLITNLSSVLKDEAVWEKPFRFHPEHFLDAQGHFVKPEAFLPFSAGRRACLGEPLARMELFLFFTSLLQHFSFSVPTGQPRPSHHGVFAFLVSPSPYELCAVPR

Consider `CCS(=O)(=O)Nc1cccc(-c2cc(=O)n(-c3ccc(C#N)cc3)nc2C)c1`, for which the IC50 on Androgen receptor was 6.26 µM; in the series on LNCaP, 39 µM.

As for `CCS(=O)(=O)Nc1cccc(-c2cc(=O)n(-c3ccc(Cl)c(Cl)c3)nc2C)c1`, the remaining at 1 h in series [1] was greater than 99%. For the same molecule, 10 µM produced 0% inhibition on CYP2D6. Further, the AUC(0-inf) in series [2] came to 29.8 µg·h/mL; in series [14] it was 30.5 µg·h/mL. Moreover, the IC50 on Androgen receptor amounted to 2.65 µM; in the series on LNCaP it was 11.6 µM. Also, the MRT in series [3] came to 34.9 h; in series [8] it was 26.9 h. Besides, the Vd in series [4] is 2.25 L/kg. In series [5], the peak level (Cmax) was 0.767 µg/mL. The results for the half-life in series [6] and in series [13] were 21.6 h and 19.2 h, respectively. For the same molecule, the clearance in series [7] was 0.0844 L/h/kg. Also, the inhibition at 20 min, 10 µM at CYP3A4 came out at 6.7%. In addition, the permeability entry in [9] is “permeable”. This molecule also showed a logP in series [10] of 3.82. Besides, the bioavailability in series [11] turned out to be 102%. In addition, in series [12], the Tmax was 10.3 h. For the same molecule, the results for the area under the curve AUC(0-t) at 72 h in series [15] and in series [16] were 27.5 µg·h/mL and 26.8 µg·h/mL, respectively.

For `CCS(=O)(=O)Nc1cccc(-c2cc(=O)n(-c3cc(Cl)cc(Cl)c3)nc2C)c1`, the IC50 at Androgen receptor was 13.2 µM; in the series with LNCaP, 22.9 µM.

`CCS(=O)(=O)Nc1cccc(-c2cc(=O)n(-c3ccc(F)c(Cl)c3)nc2C)c1`: the IC50 was 5.07 µM on Androgen receptor and 26.7 µM in the series with LNCaP.

Turning to `CCS(=O)(=O)Nc1cccc(-c2cc(=O)n(-c3ccc4ccccc4c3)nc2C)c1`, the results for the IC50 against Androgen receptor and in the series on LNCaP were 9.76 µM and 18.3 µM, respectively.

With `CC(O)(CS(=O)(=O)c1ccc(F)cc1)C(=O)Nc1ccc(C#N)c(C(F)(F)F)c1` (centres undefined) [BICALUTAMIDE], in the series on LNCaP, the IC50 is 23.8 µM.
